Experiments:
Format in all cases: functional, cell-based
[1] = target: T1, Solute carrier organic anion transporter family member 2B1 (Homo sapiens, UniProt O94956); assay: TP_TRANSPORTER: uptake (pH 5.0) of Lactate at a concentration of 1.91 u M in OATP-B-expressing HEK293 cells; settings: hek293, pH 5, 1.91 µM
T1 sequence (O94956 whole entry): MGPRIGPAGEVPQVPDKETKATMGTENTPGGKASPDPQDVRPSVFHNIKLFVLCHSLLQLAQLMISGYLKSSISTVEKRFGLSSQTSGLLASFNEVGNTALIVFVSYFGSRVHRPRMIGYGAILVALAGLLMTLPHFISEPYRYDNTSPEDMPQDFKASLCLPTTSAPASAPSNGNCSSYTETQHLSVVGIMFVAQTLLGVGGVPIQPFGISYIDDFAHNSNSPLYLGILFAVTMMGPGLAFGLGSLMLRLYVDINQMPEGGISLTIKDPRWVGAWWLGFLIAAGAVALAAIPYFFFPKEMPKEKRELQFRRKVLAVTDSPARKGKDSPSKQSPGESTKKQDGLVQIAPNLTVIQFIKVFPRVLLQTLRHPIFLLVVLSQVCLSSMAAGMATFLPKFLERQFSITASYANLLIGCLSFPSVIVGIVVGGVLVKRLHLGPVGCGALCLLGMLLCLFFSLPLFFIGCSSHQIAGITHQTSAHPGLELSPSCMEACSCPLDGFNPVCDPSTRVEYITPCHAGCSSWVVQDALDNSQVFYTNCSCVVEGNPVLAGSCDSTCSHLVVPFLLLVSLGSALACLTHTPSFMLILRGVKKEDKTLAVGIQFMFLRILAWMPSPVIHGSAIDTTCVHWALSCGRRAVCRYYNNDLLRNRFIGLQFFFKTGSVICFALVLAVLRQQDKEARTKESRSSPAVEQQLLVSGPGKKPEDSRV
How it was run: (§1)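 HEK293 cells transiently transfected with pcDNA3/OATP-B (calcium phosphate) or empty vector were used 40-48 h later. Suspensions were preincubated 20 min at 37°C in HEPES saline (pH 7.4), then incubated 10 min in MES/Tris-buffered uptake medium (pH 5.0 or 7.4). Cells were separated by silicone-oil centrifugal filtration. Uptake was inulin-corrected, expressed as µL/mg protein, and mock-subtracted; n=3-4.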

[2] = target: T1, Solute carrier organic anion transporter family member 2B1; assay: TP_TRANSPORTER: uptake (pH 7.4) of Lactate at a concentration of 1.91 u M in OATP-B-expressing HEK293 cells; settings: hek293, pH 7.4, 1.91 µM; how it was run: as §1
[3] = target: T1, Solute carrier organic anion transporter family member 2B1; assay: TP_TRANSPORTER: uptake (pH 7.4) of Fexofenadine at a concentration of 10 u M in OATP-B-expressing HEK293 cells; settings: hek293, pH 7.4, 10 µM
How it was run: (§2)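 Transiently transfected OATP-B or mock HEK293 cells were preincubated 20 min at 37°C (pH 7.4), then exposed for 30 min to uptake medium at pH 5.0 or 7.4. Pellets were collected through silicone oil, sonicated, extracted in 50% methanol, dried and quantified by HPLC (ODS column, fluorescence ex 240/em 290 nm). Results are µL/mg protein after mock subtraction; n=3-4.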

[4] = target: T1, Solute carrier organic anion transporter family member 2B1; assay: TP_TRANSPORTER: uptake (pH 5.0) of Fexofenadine at a concentration of 10 u M in OATP-B-expressing HEK293 cells; settings: hek293, pH 5, 10 µM; how it was run: as §2
[5] = target: T1, Solute carrier organic anion transporter family member 2B1; assay: TP_TRANSPORTER: uptake (pH 7.4) of Estradiol-17beta-D-glucuronide at a concentration of 5.72 nM in OATP-B-expressing HEK293 cells; settings: hek293, pH 7.4, 0.00572 µM
How it was run: (§3)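 HEK293 cells transiently transfected with OATP-B cDNA (calcium phosphate) or vector alone (mock), used 40-48 h later as suspensions. Preincubated 20 min at 37°C in HEPES buffer pH 7.4, then incubated with radiolabeled compound in uptake medium pH 5.0 or 7.4. DHEAS was taken up for 5 min; estradiol-17ß-glucuronide for 10 min. Cells separated by silicone oil/paraffin centrifugal filtration and counted by scintillation. Uptake (µL/mg protein) corrected for [14C]inulin adsorption; mock subtracted; n=3 or 4.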

[6] = target: T1, Solute carrier organic anion transporter family member 2B1; assay: TP_TRANSPORTER: uptake (pH 5.0) of Estradiol-17beta-D-glucuronide at a concentration of 5.72 nM in OATP-B-expressing HEK293 cells; settings: hek293, pH 5, 0.00572 µM; how it was run: as §3
[7] = target: T1, Solute carrier organic anion transporter family member 2B1; assay: TP_TRANSPORTER: uptake (pH 5.0) of Pravastatin at a concentration of 14.7 u M in OATP-B-expressing HEK293 cells; settings: hek293, pH 5, 14.7 µM; how it was run: as §1
[8] = target: T1, Solute carrier organic anion transporter family member 2B1; assay: TP_TRANSPORTER: uptake (pH 7.4) of Pravastatin at a concentration of 14.7 u M in OATP-B-expressing HEK293 cells; settings: hek293, pH 7.4, 14.7 µM; how it was run: as §1
[9] = target: T1, Solute carrier organic anion transporter family member 2B1; assay: TP_TRANSPORTER: uptake (pH 7.4) of Dehydroepiandrosterone-3-sulfate at a concentration of 2.98 nM in OATP-B-expressing HEK293 cells; settings: hek293, pH 7.4, 0.00298 µM; how it was run: as §3
[10] = target: T1, Solute carrier organic anion transporter family member 2B1; assay: TP_TRANSPORTER: uptake (pH 5.0) of Dehydroepiandrosterone-3-sulfate at a concentration of 2.98 nM in OATP-B-expressing HEK293 cells; settings: hek293, pH 5, 0.00298 µM; how it was run: as §3
[11] = target: T1, Solute carrier organic anion transporter family member 2B1; assay: TP_TRANSPORTER: uptake (pH 5.0) of Estrone-3-sulfate at a concentration of 5.43 nM in OATP-B-expressing HEK293 cells; settings: hek293, pH 5, 0.00543 µM
How it was run: (§4)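 OATP-B- or vector-transfected HEK293 cells were harvested 40-48 h after transfection and preincubated 20 min at 37°C in pH 7.4 HEPES saline. [3H]estrone-3-sulfate uptake was run for 1 min in uptake medium at pH 5.0 or 7.4 and stopped by silicone-oil centrifugal filtration. Radioactivity was counted by scintillation, corrected for [14C]inulin adsorption and given as µL/mg protein. Mock uptake was subtracted; n=3-4.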

[12] = target: T1, Solute carrier organic anion transporter family member 2B1; assay: TP_TRANSPORTER: uptake (pH 7.4) of Estrone-3-sulfate at a concentration of 5.43 nM in OATP-B-expressing HEK293 cells; settings: hek293, pH 7.4, 0.00543 µM; how it was run: as §4
[13] = substrate: C[C@]12CC[C@@H]3c4ccc(OS(=O)(=O)O)cc4CC[C@H]3[C@@H]1CCC2=O; assay: (§5) TP_TRANSPORTER: uptake (pH 5.0) in OATP-B-expressing HEK293 cells
[14] = substrate: CC[C@H](C)C(=O)O[C@H]1C[C@H](O)C=C2C=C[C@H](C)[C@H](CC[C@@H](O)C[C@@H](O)CC(=O)O)[C@H]21; assay: as §5
[15] = substrate: C[C@]12CC[C@@H]3c4ccc(OS(=O)(=O)O)cc4CC[C@H]3[C@@H]1CCC2=O; assay: TP_TRANSPORTER: uptake (pH 7.4) in OATP-B-expressing HEK293 cells
How it was run: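 OATP-B- or mock-transfected HEK293 suspensions. Preincubated 20 min at 37°C at pH 7.4, then substrate uptake in medium at pH 7.4 (Tris-adjusted). Uptake was separated by centrifugal filtration through oil and measured by scintillation, or by HPLC-fluorescence for fexofenadine. Expressed as cell-to-medium ratio (µL/mg protein), corrected by [14C]inulin space; OATP-B-specific = transfected minus mock; n=3 or 4.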

C[C@@H](O)C(=O)O [D-LACTIC ACID]
Activity [1]: is not a substrate [-] | Activity [2]: is not a substrate [-]

CC(C)(C(=O)O)c1ccc(C(O)CCCN2CCC(C(O)(c3ccccc3)c3ccccc3)CC2)cc1 (stereo not given) [FEXOFENADINE]
Activity [3]: substrate [+] | Activity [4]: substrate [+]

C[C@]12CC[C@@H]3c4ccc(O)cc4CC[C@H]3[C@@H]1CC[C@@H]2O[C@@H]1O[C@H](C(=O)O)[C@@H](O)[C@H](O)[C@H]1O [ESTRADIOL 17B GLUCURONIDE]
Activity [5]: is not a substrate [-] | Activity [6]: is not a substrate [-]

CC[C@H](C)C(=O)O[C@H]1C[C@H](O)C=C2C=C[C@H](C)[C@H](CC[C@@H](O)C[C@@H](O)CC(=O)O)[C@H]21 [PRAVASTATIN]
Activity [7]: substrate [+] | Activity [8]: is not a substrate [-]

C[C@]12CC[C@H](OS(=O)(=O)O)CC1=CC[C@@H]1[C@@H]2CC[C@]2(C)C(=O)CC[C@@H]12 [PRASTERONE SULFURIC ACID]
Activity [9]: substrate [+] | Activity [10]: substrate [+]

C[C@]12CC[C@@H]3c4ccc(OS(=O)(=O)O)cc4CC[C@H]3[C@@H]1CCC2=O [ESTRONE SULFURIC ACID]
Activity [11]: substrate [+] | Activity [12]: substrate [+]

B1: Solute carrier organic anion transporter family member 2B1 (Homo sapiens) (protein)
chain: T1 sequence (O94956 whole entry)
Km [13]: 13.1 µM | Km [14]: 2250 µM | Km [15]: 8.09 µM

— ChEMBL document CHEMBL2073884, “Functional characterization of pH-sensitive organic anion transporting polypeptide OATP-B in human” (J Pharmacol Exp Ther, 2004)
